These results are taken from ChEMBL document CHEMBL4190344, “Synthesis of substituted phenanthrene-9-benzimidazole conjugates: Cytotoxicity evaluation and apoptosis inducing studies” (Eur J Med Chem, 2017).

For experiment [1], the system named is PC-3. Description: Induction of mitochondrial membrane potential loss in human PC3 cells assessed as JC1 monomer level at 5 uM incubated for 24 hrs by JC1 staining based flow cytometry (reference value: 22.8%). It is filed as functional.
The test system of experiment [2] is PC-3. Description: Cell cycle arrest in human PC3 cells assessed as accumulation at G0/G1 phase at 5 uM incubated for 24 hrs by propidium iodide staining based flow cytometry (reference value: 56.67%). It is filed as functional. (In general: Flow cytometry measures light scatter and fluorescence of single cells or particles in a stream.)
A further experiment has as its system Calf thymus DNA. Description: Binding affinity to calf thymus DNA assessed as increase in relative viscosity of DNA-compound complex at 5 uM by viscometry. It is filed as nucleic-acid assay. The conditions noted are these: Bos taurus. The gist of the method: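 Viscosity titration of test compound (5 µM) into CT-DNA (50 µM) in 100 mM Tris-HCl pH 7.0. Rolling-ball viscometer, ball fall time read at angles of 20° to 70°, Peltier-held temperature, viscosity calculated at 25 °C.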

Experiment [3] concerns PC-3. Description: Cell cycle arrest in human PC3 cells assessed as accumulation at S phase at 2.10 uM incubated for 24 hrs by propidium iodide staining based flow cytometry (reference value: 13.92%). It is filed as functional.
The test system of experiment [4] is PC-3. Description: Induction of mitochondrial membrane potential loss in human PC3 cells incubated for 24 hrs by JC1 staining based flow cytometry (reference value: 76.94%). It counts as functional, cell-based.
Experiment [5] relates to PC-3. Description: Induction of apoptosis in human PC3 cells assessed as viable cells level at 10 uM incubated for 24 hrs by annexin V-FITC/propidium iodide dual staining based flow cytometry (reference value: 76.73%). It counts as functional. The gist of the method: (§1)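 PC-3 cells were grown 24 h, then treated 24 h at 2.5, 5.0 or 10 µM. Cells were trypsinised, washed twice in ice-cold PBS and stained in binding buffer with Annexin V-FITC followed by propidium iodide at room temperature in the dark. 10,000 cells per sample were run on a flow cytometer, with quadrants scored as live, early apoptotic, late apoptotic or necrotic.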

Experiment [6] deals with PC-3. The experiment is described as follows: Induction of apoptosis in human PC3 cells assessed as early apoptotic cells level at 5 uM incubated for 24 hrs by annexin V-FITC/propidium iodide dual staining based flow cytometry (reference value: 11.76%). It counts as functional. The gist of the method:
as §1

Experiment [7] relates to PC-3. Description: Induction of reactive oxygen species in human PC3 cells at 2.5 to 10 uM pre-incubated with NAC before compound addition for 6 hrs by DCFDA dye based spectrofluorometry. It is filed as functional, cell-based. Put shortly: (§2)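 PC-3 cells (1 × 10^6 cells/mL) adhered overnight, then were treated at 2.5, 5.0 or 10.0 µM. Medium was replaced with DCFDA 10 µM for 30 min in the dark, and fluorescence read by spectrofluorometer at ex 488/em 525 nm. N-acetyl cysteine pretreatment before compound and H2O2 were used as comparisons.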

The subject of experiment [8] is PC-3. Description: Cytotoxicity in human PC3 cells assessed as reduction in cell viability at 2.5 to 10 uM incubated for 48 hrs by phase contrast microscopy. It counts as functional, cell-based. The gist of the method: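 PC-3 cells at 1 × 10^5 cells/mL adhered overnight, then received compound at 2.5, 5.0 or 10.0 µM. After 48 h, morphology (viable cell number, nuclear shrinkage, detachment) was imaged by phase contrast microscopy.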

For experiment [9], the system named is PC-3. Description: Cell cycle arrest in human PC3 cells assessed as accumulation at subG1 phase at 2.10 uM incubated for 24 hrs by propidium iodide staining based flow cytometry (reference value: 1.71%). It is filed as functional.
For experiment [10], the system named is PC-3. Description: Induction of cell death in human PC3 cells assessed as induction of cell shrinkage at 10 uM incubated for 48 hrs by acridine orange and ethidium bromide staining based fluorescence microscopy. It is filed as functional. Put shortly: (§3)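 PC-3 cells (1 × 10^6 cells/mL) were treated with compound and kept 48 h at 37 °C, 5% CO2. Acridine orange and ethidium bromide (10 µg/mL) were added in equal volumes. After 10 min, cells were imaged by fluorescence microscopy (ex 488/em 550 nm, 200×).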

For experiment [11], the system named is PC-3. The experiment is described as follows: Induction of apoptosis in human PC3 cells assessed as early apoptotic cells level at 2.5 uM incubated for 24 hrs by annexin V-FITC/propidium iodide dual staining based flow cytometry (reference value: 11.76%). It is filed as functional. The gist of the method: as §1
Experiment [12] has as its system PC-3. The experiment is described as follows: Cell cycle arrest in human PC3 cells assessed as accumulation at subG1 phase at 5 uM incubated for 24 hrs by propidium iodide staining based flow cytometry (reference value: 1.71%). It is filed as functional.
Experiment [13] deals with PC-3. The experiment is described as follows: Induction of apoptosis in human PC3 cells incubated for 24 hrs by annexin V-FITC/propidium iodide dual staining based flow cytometry. It is filed as functional, cell-based. The gist of the method: as §1
Experiment [14] has as its system PC-3. Description: Induction of reactive oxygen species in human PC3 cells at 2.5 to 10 uM incubated for 6 hrs by DCFDA dye based spectrofluorometry. It counts as functional, cell-based. Put shortly:
as §2

The subject of another experiment is BT-549. Description: Cytotoxicity in human BT549 cells incubated for 48 hrs by MTT assay. It is filed as functional, cell-based. The conditions noted are these: BT-549, 48 h. Put shortly:
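Cells (1 × 10^4/well) were seeded in medium with 10% FBS and left 24 h at 37 °C. Compound diluted in medium was then added, alongside a vehicle control, for 48 h. MTT (5 mg/mL stock) was added for 4 h, formazan dissolved in DMSO and absorbance read at 570 nm. IC50 taken as the concentration giving 50% inhibition.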
A general note: Tetrazolium assays rely on reduction of a dye to a coloured formazan, in cell work by metabolically active cells.

Experiment [15] has as its system PC-3. Description: Cell cycle arrest in human PC3 cells assessed as accumulation at S phase at 5 uM incubated for 24 hrs by propidium iodide staining based flow cytometry (reference value: 13.92%). It is filed as functional.
Experiment [16] deals with PC-3. Description: Cell cycle arrest in human PC3 cells assessed as accumulation at G2/M phase at 2.5 uM incubated for 24 hrs by propidium iodide staining based flow cytometry (reference value: 25.96%). It is filed as functional.
Experiment [17] relates to PC-3. Description: Induction of mitochondrial membrane potential loss in human PC3 cells assessed as JC1 monomer level at 2.5 uM incubated for 24 hrs by JC1 staining based flow cytometry (reference value: 22.8%). It counts as functional.
In experiment [18] the test system is PC-3. The experiment is described as follows: Induction of cell death in human PC3 cells assessed as induction of apoptotic body formation at 10 uM incubated for 48 hrs by acridine orange and ethidium bromide staining based fluorescence microscopy. It counts as functional. Put shortly: as §3
Experiment [19] deals with PC-3. The experiment is described as follows: Induction of apoptosis in human PC3 cells assessed as induction of horse-shoe shaped nuclei formation at 2.5 to 10 uM incubated for 48 hrs by DAPI staining based fluorescence microscopy. It is filed as functional, cell-based. The gist of the method:
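Compound-treated PC-3 cells were PBS-washed, permeabilised with 0.1% Tween 20 for 10 min and stained with 1 µM DAPI. Nuclear morphology was viewed by fluorescence microscopy at ex 359/em 461 nm, 200×.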

Experiment [20] has as its system PC-3. The experiment is described as follows: Cell cycle arrest in human PC3 cells assessed as accumulation at G2/M phase at 5 uM incubated for 24 hrs by propidium iodide staining based flow cytometry (reference value: 25.96%). It counts as functional.

The source made the active and inactive calls. The rule behind the calls is not given here.

In the case of `COc1ccc2cc(-c3nc4ccc(F)cc4[nH]3)c3cc(OC)c(OC)cc3c2c1`, the Activity with PC-3 [1] was 67.42%; with PC-3 [2] it was 49.29%; in the experiment with PC-3 [3] it was 11.76%; in the experiment on PC-3 [4], “Dose-dependent effect”; with PC-3 [5] it was 27.68%; in the experiment on PC-3 [6], 33.41%. In addition, the Activity is 5.01% with PC-3 [9]; 36.2% in the experiment on PC-3 [11]; 5.01% in the experiment with PC-3 [12]; “Dose-dependent effect” in the experiment with PC-3 [13]; “Dose-dependent effect” with PC-3 [14]; 14.21% with PC-3 [15]. Further, the values for the Activity with PC-3 [16], in the experiment on PC-3 [17] and in the experiment with PC-3 [20] were 27.8%, 33.35% and 29.78%, respectively. In addition, the result in the experiment on Calf thymus DNA, in the experiment on PC-3 [8], in the experiment with PC-3 [10], in the experiment with PC-3 [18] and in the experiment with PC-3 [19] was Active. Moreover, in the experiment with PC-3 [7], the result was inactive. The same molecule had an IC50 in the experiment with BT-549 of 13.2 µM.

By IC50 is commonly meant the concentration needed to halve the response being measured. Low readings indicate inhibition by little substance, high ones a need for much substance.
